Measurements as given in ChEMBL document CHEMBL1137229, “Structural characterization and pharmacology of a potent (Cys101-Cys119, Cys110-Cys117) bicyclic agouti-related protein (AGRP) melanocortin receptor antagonist” (J Med Chem, 2004).
pEC50, pIC50: −log10 of the molar value. Bridge positions count the residues as written; N and C are the ends. Peptide text beside a SMILES is read from it.

What was measured:
Melanocortin receptor 4 [1] = target: T1, Melanocortin receptor 4 (Mus musculus, UniProt P56450); experiment: Displacement of [125I]-hAGRP(87-132) from mouse Melanocortin 4 Receptor
T1 sequence (P56450 whole entry): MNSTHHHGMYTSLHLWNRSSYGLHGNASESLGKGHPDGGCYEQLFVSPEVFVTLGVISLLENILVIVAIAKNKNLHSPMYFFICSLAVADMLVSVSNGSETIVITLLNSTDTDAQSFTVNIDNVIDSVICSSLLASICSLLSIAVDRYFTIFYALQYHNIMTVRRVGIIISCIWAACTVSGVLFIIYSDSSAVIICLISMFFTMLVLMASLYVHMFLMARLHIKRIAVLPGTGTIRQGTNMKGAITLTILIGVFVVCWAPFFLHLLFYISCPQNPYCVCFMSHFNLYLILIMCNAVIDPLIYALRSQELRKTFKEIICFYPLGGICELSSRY
How it was run: (§1)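 Whole HEK-293 cells stably expressing mouse receptor, plated a day before at 0.1–0.3 × 10^6 cells/well. Chloramine-T-iodinated [125I]hAGRP(87–132) at 100000 cpm/well displaced by ligand. Nonspecific binding defined with 10^-6 M hAGRP(87–132). IC50 from nonlinear least-squares fit, or percent specific binding displaced at 10 μM. Duplicate points, at least two independent experiments, SD reported.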

Melanocortin receptor 4 [2] = target: T1, Melanocortin receptor 4; experiment: Antagonistic activity against mouse Melanocortin 4 Receptor; type: functional; details: read-out: pA2 (converted)
How it was run: (§2)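 Same HEK-293 CRE/β-galactosidase cAMP reporter system as the agonist assay, with a 6 h stimulation in IBMX-containing medium and normalization to protein and forskolin. Antagonism measured as the dose-dependent shift of the MTII agonist response, ligand up to 10 μM. pA2 derived by Schild analysis. Mean ± SEM of at least three independent experiments.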

[3] = target: Melanocyte-stimulating hormone receptor (Mus musculus, UniProt Q01727); experiment: Agonistic activity against mouse Melanocortin 1 Receptor; type: functional
Sequence of Melanocyte-stimulating hormone receptor (Q01727 whole entry): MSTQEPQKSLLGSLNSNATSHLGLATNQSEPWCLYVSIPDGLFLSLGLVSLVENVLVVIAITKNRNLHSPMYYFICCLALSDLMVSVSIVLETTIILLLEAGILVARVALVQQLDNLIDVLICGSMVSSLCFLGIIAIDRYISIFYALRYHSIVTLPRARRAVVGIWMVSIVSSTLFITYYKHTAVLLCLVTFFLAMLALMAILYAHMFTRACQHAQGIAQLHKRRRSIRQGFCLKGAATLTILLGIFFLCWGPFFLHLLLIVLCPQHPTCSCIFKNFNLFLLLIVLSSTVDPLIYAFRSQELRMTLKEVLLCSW
How it was run: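 HEK-293 cells stably expressing the receptor (G418 selection), transiently transfected with a CRE/β-galactosidase reporter. Lysates read with ONPG at OD405 and normalized to protein content and forskolin (10^-4 M) response. EC50 from nonlinear least-squares fit, at least three independent experiments.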

Melanocortin receptor 3 [4] = target: T2, Melanocortin receptor 3 (Mus musculus, UniProt P33033); experiment: Displacement of [125I]-hAGRP(87-132) from mouse Melanocortin 3 Receptor; how it was run: as §1
T2 sequence (P33033 whole entry): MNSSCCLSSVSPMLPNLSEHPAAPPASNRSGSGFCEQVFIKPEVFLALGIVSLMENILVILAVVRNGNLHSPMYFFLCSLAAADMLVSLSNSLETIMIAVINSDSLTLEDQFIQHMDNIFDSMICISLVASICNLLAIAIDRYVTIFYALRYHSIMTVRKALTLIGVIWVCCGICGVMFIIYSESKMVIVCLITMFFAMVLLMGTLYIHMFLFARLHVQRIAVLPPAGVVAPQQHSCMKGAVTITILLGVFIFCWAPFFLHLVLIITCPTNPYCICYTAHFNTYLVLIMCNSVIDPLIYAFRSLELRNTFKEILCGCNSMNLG

Melanocortin receptor 3 [5] = target: T2, Melanocortin receptor 3; experiment: Antagonistic activity against mouse Melanocortin 3 Receptor; type: functional; details: read-out: pA2 (converted); how it was run: as §2

| SMILES | pIC50 (Melanocortin receptor 4 [1]) | Kb (Melanocortin receptor 4 [2]) [µM] | pEC50 [3] | pIC50 (Melanocortin receptor 3 [4]) | Kb (Melanocortin receptor 3 [5]) [µM] |
| --- | --- | --- | --- | --- | --- |
| CC[C@@H]1NC(=O)[C@H]([C@@H](C)O)NC(=O)[C@H](C)NC(=O)[C@H](CC)NC(=O)[C@@H]2CCCN2C(=O)[C@H](CC(=O)O)NC(=O)[C@H](CC)NC(=O)[C@@H](N)CSSC[C@@H](C(=O)N[C@@H](CCCN=C(N)N)C(=O)N[C@@H](CCCCN)C(=O)N[C@@H](CC(C)C)C(=O)O)NC(=O)[C@H](Cc2ccc(O)cc2)NC(=O)[C@@H]2CSSC[C@H](NC(=O)[C@H](Cc3ccc(O)cc3)NC1=O)C(=O)N[C@@H](CCCN=C(N)N)C(=O)N[C@@H](Cc1ccccc1)C(=O)N[C@@H](Cc1ccccc1)C(=O)N[C@@H](CC(N)=O)C(=O)N[C@@H](C)C(=O)N[C@@H](Cc1ccccc1)C(=O)N2 | 8.00 | 0.0316 | 5.84 | – | – |
| CC[C@@H]1NC(=O)[C@H](N)CSSC[C@@H](C(=O)N[C@@H](CCCN=C(N)N)C(=O)N[C@@H](CCCCN)C(=O)N[C@@H](CC(C)C)C(=O)O)NC(=O)[C@H](Cc2ccc(O)cc2)NC(=O)[C@H]2CSSC[C@H](NC(=O)[C@@H](Cc3ccc(O)cc3)NC(=O)[C@H](CC)NC(=O)[C@H]([C@@H](C)O)NC(=O)[C@@H](C)NC(=O)[C@H](CC)NC(=O)[C@@H]3CCCN3C(=O)[C@@H](CC(=O)O)NC1=O)C(=O)N[C@H](CCCN=C(N)N)C(=O)N[C@@H](Cc1ccccc1)C(=O)N[C@H](Cc1ccccc1)C(=O)N[C@@H](CC(N)=O)C(=O)N[C@H](C)C(=O)N[C@@H](Cc1ccccc1)C(=O)N2 | – | – | – | 6.85 | 0.158 |
| C[C@@H]1NC(=O)[C@H](CC(N)=O)NC(=O)[C@H](Cc2ccccc2)NC(=O)[C@H](Cc2ccccc2)NC(=O)[C@H](CCCNC(=N)N)NC(=O)[C@@H](NC(=O)[C@@H](N)Cc2ccc(O)cc2)CSSC[C@@H](C(=O)N[C@@H](Cc2ccc(O)cc2)C(N)=O)NC(=O)[C@H](Cc2ccccc2)NC1=O (H-YCRFFNAFCY-NH2; disulfide 2-9) | 6.56 | 0.158 | 5.29 | 4.93 | – |
